From ChEMBL document CHEMBL3860048 (J Med Chem, 2016)
The source made the active and inactive calls. The rule behind the calls is not given here. Where a SMILES comes first, the peptide text is derived from it. [ ]: non-standard residue; d: D form. Phe(3-F) = N[C@@H](Cc1cccc(F)c1)C(=O)O; Arg(Me) = CNC(=N)NCCC[C@H](N)C(=O)O; Hyp = O=C(O)[C@@H]1C[C@@H](O)CN1; Aib = CC(C)(N)C(=O)O; azaGly = NNC(=O)O

Experiments:
[1] = molecular target: KiSS-1 receptor (Rattus norvegicus, UniProt Q924U1); experiment: Agonist activity at rat KISS1R expressed in CHO/dhfr cells assessed as increase in intracellular Ca2+ levels measured for 180 secs by Fluo 3-AM dye based FLIPR assay; format: functional, cell-based
[2] = molecular target: KiSS-1 receptor (Homo sapiens, UniProt Q969F8); experiment: Agonist activity at human KISS1R expressed in CHO/dhfr cells assessed as increase in intracellular Ca2+ levels measured for 180 secs by Fluo 3-AM dye based FLIPR assay; format: functional, cell-based
Summary of the method: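 CHO cells expressing human KISS1R; FLIPR recording of ligand-induced [Ca2+]i rise over time. Maximum response taken and expressed as percent of the response to a maximal concentration of metastin(45-54). EC50 = concentration giving half-maximal mobilization, from nonlinear regression of smoothed data. Reported as ratio to the metastin(45-54) EC50.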

[3] = test system: Rattus norvegicus; experiment: Inhibition of testosterone levels in CD(SD) rat assessed as plasma testosterone level <0.04 ng/ml at 0.1 nmol/hr, sc administered continuously for 6 days through alzet osmotic pump measured after 6 days by radio-immunoassay; format: functional, organism-based
[4] = test system: Rattus norvegicus; experiment: Inhibition of testosterone levels in CD(SD) rat assessed as plasma testosterone level <0.04 ng/ml at 0.01 nmol/hr, sc administered continuously for 6 days through alzet osmotic pump measured after 6 days by radio-immunoassay; format: functional, organism-based
[5] = Solubility of the compound in water at 20 mg/ml; format: physicochemical; conditions: buffer
[6] = test system: Rattus norvegicus; experiment: Inhibition of testosterone levels in CD(SD) rat assessed as plasma testosterone level <0.04 ng/ml at 0.03 nmol/hr, sc administered continuously for 6 days through alzet osmotic pump measured after 6 days by radio-immunoassay; format: functional, organism-based

Chain of KiSS-1 receptor (Rattus norvegicus, UniProt Q924U1) (Q924U1 whole entry): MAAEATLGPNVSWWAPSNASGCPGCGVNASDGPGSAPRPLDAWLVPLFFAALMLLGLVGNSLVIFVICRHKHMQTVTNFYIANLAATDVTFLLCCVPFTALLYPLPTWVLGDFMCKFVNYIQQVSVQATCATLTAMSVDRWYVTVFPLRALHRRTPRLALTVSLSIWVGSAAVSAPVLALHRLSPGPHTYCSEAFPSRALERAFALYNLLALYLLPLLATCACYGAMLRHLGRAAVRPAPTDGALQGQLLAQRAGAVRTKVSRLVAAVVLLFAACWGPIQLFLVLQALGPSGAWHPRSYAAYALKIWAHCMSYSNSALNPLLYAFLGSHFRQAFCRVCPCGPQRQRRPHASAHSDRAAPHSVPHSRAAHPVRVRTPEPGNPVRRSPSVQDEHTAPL
Chain of KiSS-1 receptor (Homo sapiens, UniProt Q969F8) (Q969F8 whole entry): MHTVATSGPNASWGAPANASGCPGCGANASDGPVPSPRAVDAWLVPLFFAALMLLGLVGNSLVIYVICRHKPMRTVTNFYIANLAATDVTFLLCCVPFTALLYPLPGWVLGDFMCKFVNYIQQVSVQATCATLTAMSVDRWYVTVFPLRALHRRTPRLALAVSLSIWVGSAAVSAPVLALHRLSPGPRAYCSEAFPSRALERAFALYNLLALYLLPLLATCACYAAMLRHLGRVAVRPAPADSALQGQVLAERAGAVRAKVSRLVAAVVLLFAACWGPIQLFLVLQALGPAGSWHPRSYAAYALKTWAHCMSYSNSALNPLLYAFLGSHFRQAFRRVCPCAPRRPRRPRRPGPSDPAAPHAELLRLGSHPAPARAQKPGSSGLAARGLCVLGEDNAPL

SMILES	EC50 [1]	EC50 [2]	solubility [5]	inhibition [3]	inhibition [4]	inhibition [6]
CNC(=N)NCCC[C@H](NC(=O)[C@H](CC(C)C)NC(=O)NNC(=O)[C@H](Cc1ccccc1)NC(=O)[C@@H](NC(=O)[C@H](CC(N)=O)NC(=O)[C@@H](CCC(=O)O)NC(=O)[C@@H](Cc1ccc(O)cc1)NC(C)=O)[C@@H](C)O)C(=O)N[C@@H](Cc1c[nH]c2ccccc12)C(N)=O	40 nM	22 nM	–	Active	–	–
CNC(=N)NCCC[C@H](NC(=O)[C@H](CC(C)C)NC(=O)NNC(=O)[C@H](Cc1ccccc1)NC(=O)[C@@H](NC(=O)[C@H](CC(N)=O)NC(=O)[C@@H]1CCCN1C(=O)[C@@H](Cc1ccc(O)cc1)NC(C)=O)[C@@H](C)O)C(=O)N[C@@H](Cc1c[nH]c2ccccc12)C(N)=O	9.3 nM	0.48 nM	–	–	Active	–
CNC(=N)NCCC[C@H](NC(=O)[C@H](CC(C)C)NC(=O)NNC(=O)[C@H](Cc1cccc(F)c1)NC(=O)[C@@H](NC(=O)[C@H](CC(N)=O)NC(=O)[C@H](CCCCN)NC(=O)[C@@H](Cc1ccc(O)cc1)NC(C)=O)[C@@H](C)O)C(=O)N[C@@H](Cc1c[nH]c2ccccc12)C(N)=O (Ac-[dY]KNT[Phe(3-F)][azaGly]L[Arg(Me)]W-NH2)	7.1 nM	0.43 nM	Soluble	–	–	–
CNC(=N)NCCC[C@H](NC(=O)[C@H](CC(C)C)NC(=O)NNC(=O)[C@H](Cc1ccccc1)NC(=O)[C@@H](NC(=O)[C@H](CC(N)=O)NC(=O)C(C)(C)NC(=O)[C@@H](Cc1ccc(O)cc1)NC(C)=O)[C@@H](C)O)C(=O)N[C@@H](Cc1c[nH]c2ccccc12)C(N)=O (Ac-[dY][Aib]NTF[azaGly]L[Arg(Me)]W-NH2)	17 nM	2.4 nM	Soluble	–	–	Active
CNC(=N)NCCC[C@H](NC(=O)[C@H](CC(C)C)NC(=O)NNC(=O)[C@H](Cc1ccccc1)NC(=O)[C@@H](NC(=O)[C@H](CC(N)=O)NC(=O)[C@H](Cc1c[nH]c2ccccc12)NC(=O)[C@@H](Cc1ccc(O)cc1)NC(C)=O)[C@@H](C)O)C(=O)N[C@@H](Cc1c[nH]c2ccccc12)C(N)=O	4.8 nM	0.61 nM	Insoluble	–	Active	–

Continued, in another order:

EC50 [1]	EC50 [2]	solubility [5]	SMILES	inhibition [3]	inhibition [4]	inhibition [6]
18 nM	3.6 nM	–	CNC(=N)NCCC[C@H](NC(=O)[C@H](CC(C)C)NC(=O)NNC(=O)[C@H](Cc1ccccc1)NC(=O)[C@@H](NC(=O)[C@H](CC(N)=O)NC(=O)[C@@H](CCCCN)NC(=O)[C@@H](Cc1ccc(O)cc1)NC(C)=O)[C@@H](C)O)C(=O)N[C@@H](Cc1c[nH]c2ccccc12)C(N)=O	Active	–	–
46 nM	5.2 nM	Soluble	CNC(=N)NCCC[C@H](NC(=O)[C@H](CC(C)C)NC(=O)NNC(=O)[C@H](Cc1ccccc1)NC(=O)[C@@H](NC(=O)[C@H](CC(N)=O)NC(=O)CNC(=O)[C@@H](Cc1ccc(O)cc1)NC(C)=O)[C@@H](C)O)C(=O)N[C@@H](Cc1c[nH]c2ccccc12)C(N)=O (Ac-[dY]GNTF[azaGly]L[Arg(Me)]W-NH2)	–	–	Active
8.5 nM	0.75 nM	–	CNC(=N)NCCC[C@H](NC(=O)[C@H](CC(C)C)NC(=O)NNC(=O)[C@H](Cc1cccc(F)c1)NC(=O)[C@@H](NC(=O)[C@H](CC(N)=O)NC(=O)[C@@H]1C[C@@H](O)CN1C(=O)[C@@H](Cc1ccc(O)cc1)NC(C)=O)[C@@H](C)O)C(=O)N[C@@H](Cc1c[nH]c2ccccc12)C(N)=O (Ac-[dY][Hyp]NT[Phe(3-F)][azaGly]L[Arg(Me)]W-NH2)	–	Active	–
